The source of these data is article PMC5704914 (Biochemistry, 2017).

“Also recorded” adds a separate entry of the source.

One test deals with CaV1.2. Briefly: Whole-cell Ba2+ current recording in HEK293T/17 cells. Format: cell-based, rat α11.2, rat β2a, rabbit α2δ1. Particulars: for Erev (equilibrium/reversal potential) / Gmax (maximum conductance) / V1/2 (half-activation voltage): Boltzmann IV fit; for Erev (equilibrium/reversal potential) / Gmax (maximum conductance) / V1/2 (half-activation voltage) / current density relative to WT: N=6–7; for V1/2 (half-activation voltage): *** p<0.001 vs WT; for current density relative to WT: at 20 mV, ANOVA, Tukey and Bonferroni; for shift of V1/2 relative to WT: shift towards more depolarized levels. In a few lines:
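HEK293T/17 cells on poly-L-lysine coverslips were transfected 1:1:1 with β2a, α2δ1 and HA/CFP-tagged WT or mutant α11.2 (Lipofectamine 2000). Whole-cell Ba2+ currents were taken 48–72 h later from CFP-positive cells, held at −70 mV and stepped from −40 to +80 mV in 10 mV increments, with P/4 leak subtraction. Currents were capacitance-normalized, I–V curves Boltzmann-fitted, and data given as mean ± S.E.M. (ANOVA, Tukey/Bonferroni). Cells came from ≥3 independent transfections.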

Test [1] deals with surface expression of CaV1.2 (α11.2) in HEK293T/17 cells. Briefly: Cell surface biotinylation of HA-tagged α11.2 in HEK293T/17 cells. Conditions: NeutrAvidin pull-down, immunoblot, normalized to WT; N=7–13. The test is classed as cell-based, rat. In a few lines: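 HEK293T/17 cells co-transfected 1:1:1 (calcium phosphate) with α2δ1, β2a and WT or mutant CFP-HA-α11.2; medium changed at 7 h, Accutase-detached at 22 h, >95% trypan-blue-negative. 6×10^6 cells surface-labelled with 0.4 mg/mL sulfo-NHS-LC-biotin, 30 min on ice, pH 7.8; glycine-quenched, RIPA-lysed. 250 μg lysate on NeutrAvidin beads, 2 h, 4°C. Immunoblot for HA, loop II/III, GAPDH and α-tubulin; ECL exposures kept linear.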

For test [2] the test system is unchanged. Briefly: Flow cytometry of surface anti-HA staining of α11.2 in HEK293T/17 cells. Format: cell-based, rat. Conditions: N=5–7; for reduction in surface labeling of HA-epitope: relative to WT channel labeling. An outline of the steps:
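HEK293T/17 cells were co-transfected 1:1:1 with α2δ1, β2a and CFP-HA-α11.2 (HA in the domain II S5-H5 extracellular loop) by calcium phosphate, with medium changed at 7 h. At 22 h, Accutase-detached, trypan-blue-counted live cells (6×10^6) were stained on ice for 1 h in the dark ± 2.5 μg/mL Alexa 647 anti-HA, then given 1 μg/mL PI. 50,000 PI-negative singlets were collected; HA-positive percentage of CFP-positive cells was normalized to WT.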
In general terms: A flow cytometer gives signals particle by particle.

For the next test, the target named is apoCaM (Homo sapiens, UniProt P0DP23). Briefly: Fluorescence polarization, binding of IQ domain-derived peptides to apoCaM. Particulars: FP assay, relative to WT peptide. In a few lines: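 Wild-type or mutant α11.2 IQ peptides (AAs 1644-1668), N-terminally fluorescein-labelled, at 1 μM final, were mixed with twofold serial dilutions of untagged purified apoCaM starting from 100 μM. Polarization was read after ≥45 min (ex 485/20, em 528/20) and normalized to fractional binding. Kd came from fitting Y = B*X/(Kd + X); error bars are SD.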
For orientation: In fluorescence polarisation assays a small probe gives low polarisation when free and higher when bound to something large.

The next test relates to L-type channel. Conditions: ref [71], [72]; cited from earlier work.
In test [3] the test system is L-type Ca^2+ channels at the surface of hippocampal pyramidal neurons. Particulars: chelating intracellular Ca^2+, ref [27]; cited from earlier work.

As for “K1647A: fluorescein-labeled α11.2 IQ domain peptide (AAs 1644-1668), K1647A mutant”, in the test with CaV1.2, the “Erev (equilibrium/reversal potential)” value was found to be 69.2 ± 1.3 mV, the “Gmax (maximum conductance)” value was found to be 0.09 ± 0.01, the “V1/2 (half-activation voltage)” value was determined as 1.1 ± 1.4 mV and the “current density relative to WT” value was “significantly reduced current density”. In addition, the “shift of V1/2 relative to WT” value in the test on CaV1.2 was “did not reach statistical significance”. The “surface expression by biotinylation relative to WT” value in test [1] is on record as “significant decreases in surface expression”. The “reduction in surface labeling of HA-epitope” value (from here on “reduction in surface labeling”) in test [2] is recorded as ~ 35%.

“Q1655A: fluorescein-labeled α11.2 IQ domain peptide (AAs 1644-1668), Q1655A mutant”: the “effect of mutation on apoCaM binding” value with apoCaM is listed as “did not affect apoCaM binding”. In addition, in the test on CaV1.2, the “Erev (equilibrium/reversal potential)” value is on record as 67.2 ± 2.7 mV, the “Gmax (maximum conductance)” value is on record as 0.25 ± 0.02, the “V1/2 (half-activation voltage)” value is recorded as −2.6 ± 1.6 mV and the “current density relative to WT” value is on record as “did not show a significant reduction”. In test [1], the “surface expression by biotinylation relative to WT” value is “did not exhibit statistically significant differences”. Moreover, in test [2] (PI-negative, CFP-positive cells, normalized to WT), the “percentage of anti-HA and CFP co-positive events relative to WT” value was “not observed”.

Take “F1648A: fluorescein-labeled α11.2 IQ domain peptide (AAs 1644-1668), F1648A mutant”: the “effect of mutation on apoCaM binding” value in the test with apoCaM is reported as “did not affect apoCaM binding”. Further, in the test with CaV1.2, the “Erev (equilibrium/reversal potential)” value was found to be 73.5 ± 1.7 mV, the “Gmax (maximum conductance)” value was 0.26 ± 0.02, the “V1/2 (half-activation voltage)” value was 3.0 ± 1.5 mV and the “current density relative to WT” value is reported as “did not show a significant reduction”. In addition, in test [1], the “surface expression by biotinylation relative to WT” value is recorded as “did not exhibit statistically significant differences”.

For `COC(=O)C1=C(C)NC(C)=C([N+](=O)[O-])C1c1ccccc1C(F)(F)F` (stereo not drawn) [BayK8644], the “behavioral effect” value in the test on L-type channel was “depressant-like behavior”.

Consider `O=C(O)CN(CC(=O)O)c1ccccc1OCCOc1ccccc1N(CC(=O)O)CC(=O)O` [BAPTA], for which, in test [3], the “prevalence of L-type Ca2+ channels at the surface” value is on record as “increased the prevalence of L-type Ca^2+ channels at the surface”.

Take “I1654A: fluorescein-labeled α11.2 IQ domain peptide (AAs 1644-1668), I1654A mutant”: in the test with apoCaM, the “effect of mutation on apoCaM binding” value was “affected apoCaM binding; also recorded: reduced binding affinity to apoCaM”. In the test on CaV1.2, the “Erev (equilibrium/reversal potential)” value is given as 75.7 ± 1.7 mV, the “Gmax (maximum conductance)” value turned out to be 0.15 ± 0.01, the “V1/2 (half-activation voltage)” value is on record as 11.2 ± 1.5*** mV and the “current density relative to WT” value is given as “significantly reduced current density”. Moreover, in the test with CaV1.2, the “shift of V1/2 relative to WT” value was “quite pronounced and significant”. In addition, the “surface expression by biotinylation relative to WT” value in test [1] was “significant decreases in surface expression”. In test [2], the “reduction in surface labeling” value is reported as ~ 35%.

“Y1649A: fluorescein-labeled α11.2 IQ domain peptide (AAs 1644-1668), Y1649A mutant”: in the test with CaV1.2, the “Erev (equilibrium/reversal potential)” value is recorded as 66.5 ± 2.9 mV; the “Gmax (maximum conductance)” value worked out at 0.08 ± 0.01; the “current density relative to WT” value is “significantly reduced current density”; the “shift of V1/2 relative to WT” value was “quite pronounced and significant”. Moreover, the “surface expression by biotinylation relative to WT” value in test [1] is listed as “significant decreases in surface expression”. Moreover, the “reduction in surface labeling” value in test [2] was ~ 35%.
